From ChEMBL document CHEMBL5380787, “Optimized M24B Aminopeptidase Inhibitors for CARD8 Inflammasome Activation” (J Med Chem, 2023)
Calls of active or inactive are those of the source. The rule behind the calls is not given here.

What was measured:
MV4-11 [1] = experiment: Cytotoxicity against human MV4-11 cells assessed as reduction in cell viability incubated for 24 hrs by celltiter-glo assay; type: functional, cell-based; details: MV4-11, 24 h
How it was run: (§1)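 MV4;11 cells (WT or CASP1−/−), grown in RPMI 1640 with 10% FBS at 37 °C, 5% CO2, plated 2000 cells/well, dosed by pintool across 100 μM to 15.2 nM in three-fold steps for 24 h. Viability by CellTiter-Glo luminescence after 2 min shaking and 10 min at 25 °C. IC50 as mean ± SEM of three biological replicates.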

MV4-11 [2] = experiment: Cytotoxicity against human MV4-11 cells assessed as reduction in cell viability at 0.015 to 100 uM incubated for 24 hrs by celltiter-glo assay; type: functional; details: dose 0.015-100 µM; how it was run: as §1
MV4-11 [3] = experiment: Cytotoxicity against CASP1 knockout human MV4-11 cells assessed as reduction in cell viability at 0.015 to 100 uM incubated for 24 hrs by celltiter-glo assay; type: functional; details: dose 0.015-100 µM; how it was run: as §1
Xaa-Pro dipeptidase = target: T1, Xaa-Pro dipeptidase (Homo sapiens, UniProt P12955); experiment: (§2) Inhibition of recombinant human PEPD using Ala-Pro as substrate assessed as alanine release by measuring increase in fluorescense signal by fluorescence based analysis
T1 sequence (P12955 whole entry): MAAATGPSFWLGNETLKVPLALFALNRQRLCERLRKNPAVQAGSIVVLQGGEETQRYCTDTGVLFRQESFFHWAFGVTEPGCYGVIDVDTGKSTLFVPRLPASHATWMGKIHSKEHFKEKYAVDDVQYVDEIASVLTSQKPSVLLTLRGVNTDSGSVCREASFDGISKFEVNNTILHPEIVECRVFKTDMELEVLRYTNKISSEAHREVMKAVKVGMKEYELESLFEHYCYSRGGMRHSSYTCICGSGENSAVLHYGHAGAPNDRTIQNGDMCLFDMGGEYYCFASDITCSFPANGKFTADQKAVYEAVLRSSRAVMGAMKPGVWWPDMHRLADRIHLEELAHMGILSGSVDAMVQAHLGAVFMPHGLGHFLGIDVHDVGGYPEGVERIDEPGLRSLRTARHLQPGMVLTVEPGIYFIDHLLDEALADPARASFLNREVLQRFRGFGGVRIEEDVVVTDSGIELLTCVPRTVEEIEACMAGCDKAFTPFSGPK

[4] = target: T2, Xaa-Pro dipeptidase (Homo sapiens) (UniProt P12955); experiment: as §2
T2 sequence (whole entry): T1 sequence (P12955 whole entry)

Xaa-Pro aminopeptidase 1 [5] = target: T3, Xaa-Pro aminopeptidase 1 (Homo sapiens, UniProt Q9NQW7); experiment: Inhibition of 6-His tagged XPNPEP1 (unknown origin) expressed in Escherichia coli Rosetta DE3 cells using H-Lys(abz)-Pro-Pro-pNA as substrate incubated for 60 mins by fluorescence based analysis
T3 sequence (Q9NQW7 whole entry): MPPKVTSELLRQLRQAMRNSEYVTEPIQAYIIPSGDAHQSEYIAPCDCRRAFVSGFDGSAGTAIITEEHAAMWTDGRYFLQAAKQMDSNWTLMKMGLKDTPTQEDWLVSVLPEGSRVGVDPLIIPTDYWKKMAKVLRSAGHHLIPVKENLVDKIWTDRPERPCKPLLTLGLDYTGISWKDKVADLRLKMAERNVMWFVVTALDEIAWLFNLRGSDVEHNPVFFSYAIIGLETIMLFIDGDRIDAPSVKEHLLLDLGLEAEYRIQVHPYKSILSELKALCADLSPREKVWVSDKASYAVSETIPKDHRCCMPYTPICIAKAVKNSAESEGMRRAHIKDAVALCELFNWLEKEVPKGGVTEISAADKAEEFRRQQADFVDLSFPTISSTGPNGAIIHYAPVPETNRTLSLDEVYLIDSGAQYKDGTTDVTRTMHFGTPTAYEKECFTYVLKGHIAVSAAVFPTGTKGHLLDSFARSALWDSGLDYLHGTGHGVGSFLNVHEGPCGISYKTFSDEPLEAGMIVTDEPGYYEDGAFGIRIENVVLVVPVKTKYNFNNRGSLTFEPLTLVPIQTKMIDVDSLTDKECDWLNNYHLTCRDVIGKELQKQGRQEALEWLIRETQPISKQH
How it was run: (§3)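 His6-tagged XPNPEP1 was expressed in E. coli Rosetta DE3 (IPTG, 16 h, 37 °C) and purified on TALON resin. Enzyme at 3.5 nM was exposed to compound, then H-Lys(abz)-Pro-Pro-pNA was added at 100 μM final. Fluorescence (Ex/Em 320/410) was followed for 60 min. Single-point inhibition used 20 μM; IC50 as mean ± SEM of three biological replicates.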

[6] = Stability in human MV4-11 cells assessed as retention time of parent compound incubated for 24 hrs by LC/MS analysis; type: ADME, cell-based; details: mv4-11, 24 h
How it was run: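 Compound was held in MV4;11 conditioned medium for 24 h at 37 °C, then LC/MS was run, recording the retention times of the parent ester and its free acid.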

MV4-11 [7] = experiment: Cytotoxicity against CASP1 knockout human MV4-11 cells assessed as reduction in cell viability incubated for 24 hrs by celltiter-glo assay; type: functional, cell-based; details: MV4-11, 24 h; how it was run: as §1
MV4-11 [8] = experiment: Cytotoxicity against human MV4-11 cells assessed as reduction in cell viability at 1 uM incubated for 24 hrs by celltiter-glo assay relative to control; type: functional
How it was run: (§4)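 Single-dose viability screen. MV4;11 or OCI-AML2 cells at 2000 cells/well were exposed to 1 μM compound for 24 h. Viability was read by CellTiter-Glo luminescence and expressed as percent inhibition. Values are means of three biological replicates.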

OCI-AML2 = experiment: Cytotoxicity against human OCI-AML2 cells assessed as reduction in cell viability at 1 uM incubated for 24 hrs by celltiter-glo assay relative to control; type: functional; how it was run: as §4
[9] = target: T2, Xaa-Pro dipeptidase (Homo sapiens); experiment: Inhibition of recombinant human PEPD using Ala-Pro as substrate assessed as alanine release by measuring increase in fluorescense signal at 1 uM by fluorescence based analysis relative to control
How it was run: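 Recombinant human PEPD at 50 nM was incubated with Ala-Pro at 40 μM final and compound. Released alanine was detected by coupled alanine transaminase/pyruvate oxidase conversion to H2O2 and resorufin fluorescence (Ex/Em 535/587 nm) at 25 °C.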

Xaa-Pro aminopeptidase 1 [10] = target: T3, Xaa-Pro aminopeptidase 1; experiment: Inhibition of 6-His tagged XPNPEP1 (unknown origin) expressed in Escherichia coli Rosetta DE3 cells using H-Lys(abz)-Pro-Pro-pNA as substrate at 20 uM incubated for 60 mins by fluorescence based analysis relative to control; how it was run: as §3

Structure (SMILES)	IC50 (MV4-11 [1])	Activity (MV4-11 [2])	Activity (MV4-11 [3])	also measured
COC(=O)[C@@H]1C[C@H](F)CN1C(=O)[C@@H](O)[C@H](N)CC(C)C	61 µM	32%	94%	–
COC(=O)[C@@H]1C[C@H](O)CN1C(=O)[C@@H](O)[C@H](N)CC(C)C	> 100 µM	99%	102%	IC50 (Xaa-Pro dipeptidase): > 100 µM
CC(C)C[C@H](NC(=O)[C@@H]1CCCN1C(=O)[C@@H](O)[C@H](N)CC(C)C)C(=O)O	–	–	–	inhibition [4]: Active; inhibition (Xaa-Pro aminopeptidase 1 [5]): Active; Retention_time [6]: 2.6 min
COC(=O)[C@@H]1CCCN1C(=O)[C@@H](O)[C@H](N)C1CC1	> 100 µM	85%	102%	–
COC(=O)[C@@H]1CCCN1C(=O)[C@@H](O)[C@H](N)CC(C)(C)C	> 100 µM	20%	100%	–
CC[C@H](C)[C@H](NC(=O)[C@@H]1CCCN1C(=O)[C@@H](O)[C@H](N)CC(C)C)C(=O)OC	0.6 µM	–	–	IC50 (MV4-11 [7]): > 20 µM; Activity (MV4-11 [8]): 56%; Activity (OCI-AML2): 42%; inhibition [9]: 48%; inhibition (Xaa-Pro aminopeptidase 1 [10]): 68%
CC(C)C[C@@H](N)[C@H](O)C(=O)N1CCC[C@H]1C(N)=O	17 µM	35%	96%	–
CC(C)C[C@H](NC(=O)[C@@H]1CCCN1C(=O)[C@@H](O)[C@H](N)CC(C)C)C(=O)NCCF	3 µM	–	–	–
CC(C)C[C@H](NC(=O)[C@@H]1CCCN1C(=O)[C@@H](O)[C@H](N)CC(C)C)C(=O)NCCc1ccccc1	0.84 µM	–	–	Retention_time [6]: 3.24 min
COC(=O)[C@@H]1CCCN1C(=O)[C@@H](O)[C@@H](N)c1ccco1	14 µM	23%	71%	–
COC(=O)[C@H](Cc1ccccc1)NC(=O)[C@@H]1CCCN1C(=O)[C@@H](O)[C@H](N)CC(C)C	0.66 µM	–	–	IC50 (MV4-11 [7]): > 20 µM; Activity (MV4-11 [8]): 72%; Activity (OCI-AML2): 42%; inhibition [9]: 43%; inhibition (Xaa-Pro aminopeptidase 1 [10]): 81%
COC(=O)[C@@H]1CCCN1C(=O)[C@@H](O)[C@H](N)Cc1ccccc1	> 100 µM	73%	97%	–
COC(=O)[C@@H]1CCCN1C(=O)[C@@H](O)[C@@H](N)c1cccs1	10 µM	22%	71%	–
CC(C)C[C@@H](N)[C@H](O)C(=O)N1CCC[C@H]1CNS(C)(=O)=O	> 100 µM	89%	97%	IC50 (Xaa-Pro dipeptidase): > 100 µM
CC(C)C[C@H](NC(=O)[C@@H]1CCCN1C(=O)[C@@H](O)[C@H](N)CC(C)C)C(=O)NS(=O)(=O)N(C)C	> 100 µM	–	–	–
CC(C)CCNC(=O)[C@H](CC(C)C)NC(=O)[C@@H]1CCCN1C(=O)[C@@H](O)[C@H](N)CC(C)C	1 µM	–	–	–
COC(=O)[C@H](CC(C)C)NC(=O)[C@@H](O)[C@H](N)CC(C)C	19 µM	30%	12%	–
COC(=O)[C@@H]1CCCN1C(=O)[C@@H](O)[C@H](N)c1ccccc1	15 µM	32%	97%	–
CC(C)C[C@H](NC(=O)[C@@H]1CCCN1C(=O)[C@@H](O)[C@H](N)CC(C)C)C(N)=O	> 100 µM	–	–	–
CC(C)C[C@@H](N)[C@H](O)C(=O)N1CCC[C@H]1c1nnn[nH]1	> 100 µM	85%	95%	–
CC(C)C[C@H](NC(=O)[C@@H]1CCCN1C(=O)[C@@H](O)[C@H](N)CC(C)C)C(=O)NC(C)(C)C	7.3 µM	–	–	–

Structure (SMILES)	IC50 (MV4-11 [1])	Activity (MV4-11 [2])	Activity (MV4-11 [3])	also measured
CCCC[C@@H](N)[C@H](O)C(=O)N1CCC[C@H]1C(=O)OC	11 µM	20%	98%	–
COC(=O)[C@@H]1CCCN1C(=O)[C@@H](O)[C@H](N)CCC(F)(F)F	> 100 µM	68%	100%	–
COC(=O)[C@@H]1CCCN1C(=O)[C@@H](O)[C@H](N)CCCCO	> 100 µM	87%	92%	–
CC(C)C[C@H](NC(=O)[C@@H]1CCCN1C(=O)[C@@H](O)[C@H](N)CC(C)C)C(=O)NCCc1ccc2cc[nH]c2c1	1.3 µM	–	–	IC50 (Xaa-Pro dipeptidase): 10 µM; IC50 (Xaa-Pro aminopeptidase 1 [5]): 2 µM
CC(C)CCNC(=O)[C@@H]1CCCN1C(=O)[C@@H](O)[C@H](N)CC(C)C	15 µM	20%	92%	–
COC(=O)[C@H](C)NC(=O)[C@@H]1CCCN1C(=O)[C@@H]1CCCN1C(=O)[C@@H](O)[C@H](N)CC(C)C	35 µM	–	–	IC50 (MV4-11 [7]): > 100 µM; Activity (MV4-11 [8]): 107%; Activity (OCI-AML2): 95%; inhibition [9]: 96%; inhibition (Xaa-Pro aminopeptidase 1 [10]): 23%
CC(C)C[C@H](NC(=O)[C@@H]1CCCN1C(=O)[C@@H](O)[C@H](N)CC(C)C)C(=O)N(C)C	8.2 µM	–	–	–
CC(C)C[C@H](NC(=O)[C@@H]1CCCN1C(=O)[C@@H](O)[C@H](N)CC(C)C)C(=O)N1CCC1	> 100 µM	–	–	–
COC(=O)[C@H](CC(C)C)NC(=O)[C@@H](O)[C@H](N)Cc1ccccc1 [BESTATIN METHYL ESTER]	3.9 µM	11%	11%	IC50 (Xaa-Pro dipeptidase): > 100 µM; IC50 (Xaa-Pro aminopeptidase 1 [5]): 298 µM
COC(=O)[C@@H]1C[C@H](C)CN1C(=O)[C@@H](O)[C@H](N)CC(C)C	5.6 µM	10%	96%	–
CC(C)C[C@H](NC(=O)[C@@H]1CCCN1C(=O)[C@@H](O)[C@H](N)CC(C)C)C(=O)NCCc1ccc(-c2ccccc2)cc1	0.65 µM	–	–	–
COC(=O)[C@@H]1CC2(CC2)CN1C(=O)[C@@H](O)[C@H](N)CC(C)C	8.1 µM	43%	101%	–
COC(=O)[C@@H]1CCCN1C(=O)[C@@H](O)[C@H](N)C12CC3CC(CC(C3)C1)C2	> 100 µM	83%	98%	–
CONC(=O)[C@@H]1CCCN1C(=O)[C@@H](O)[C@H](N)CC(C)C	> 100 µM	95%	103%	–
C[C@H](NC(=O)[C@@H]1CCCN1C(=O)[C@@H]1CCCN1C(=O)[C@@H](O)[C@H](N)Cc1ccccc1)C(N)=O	> 20 µM	–	–	IC50 (MV4-11 [7]): > 20 µM
COC(=O)[C@@H]1CCCN1C(=O)[C@@H](O)[C@H](N)C(C)C	46 µM	23%	104%	–
COC(=O)[C@H](Cc1ccccc1)NC(=O)[C@@H](O)[C@H](N)CC(C)C	5.4 µM	8%	7%	IC50 (Xaa-Pro dipeptidase): > 100 µM
COC(=O)[C@@H]1CCCN1C(=O)[C@@H](O)[C@H](N)c1ccc2ccoc2c1	60 µM	44%	85%	–
CC(C)C[C@@H](N)[C@H](O)C(=O)N1CCCC1	> 100 µM	91%	85%	IC50 (Xaa-Pro dipeptidase): > 100 µM
CONC(=O)[C@H](CC(C)C)NC(=O)[C@@H]1CCCN1C(=O)[C@@H](O)[C@H](N)CC(C)C	> 100 µM	–	–	–
CC(C)C[C@H](NC(=O)[C@@H]1CCCN1C(=O)[C@@H](O)[C@H](N)CC(C)C)C(=O)NCCc1ccc2ccccc2c1	0.43 µM	–	–	–
